# Source: PubChem BioAssay
# CXCR6 block: CXCR6 receptor inhibitors, primary screen, cell-based, beta-arrestin, luminescence, CHO-K1 PathHunter, 1536-well. inhibition, % at 20 µM. 0.36% of 360,000 active; in the data active = inhibition above about 34%, passing the limit was not always enough;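 also: antagonist mode with CXCL16 agonist at 10 nM final; 0% = 10 nM CXCL16 with DMSO and 100% = unstimulated wells without agonist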
# CCR6 antag: CCR6 receptor antagonists, primary screen, cell-based, CHO-K1, luminescence, beta-arrestin, uHTS | CHO-K1 CCR6 PathHunter beta-arrestin, CCL20-stimulated | inhibition, % at 20 µM | 0.49% of 340,000 active;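 active = compounds whose inhibition of the agonist-driven luminescence signal at 20 µM reaches about 50%, limit read from the data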;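 also: cells stimulated with CCL20 at 14 nM final; plate controls were DMSO with CCL20 for no effect and DMSO without agonist for full effect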
# APJ ag: agonists of human apelin receptor APJ, primary screen, CHO-K1 cells, PathHunter beta-arrestin, luminescence; 0.11% of 330,000 active; 0% DMSO wells, 100% apelin; AID 2520, 2010; P35414; activation, % at 20 µM;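 active = activation more than six SD over the plate average, tested at 20 µM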;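 also: 0% = DMSO alone and 100% = apelin-13 at 10 nM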
# Target sequence (P35414 whole entry, looked up): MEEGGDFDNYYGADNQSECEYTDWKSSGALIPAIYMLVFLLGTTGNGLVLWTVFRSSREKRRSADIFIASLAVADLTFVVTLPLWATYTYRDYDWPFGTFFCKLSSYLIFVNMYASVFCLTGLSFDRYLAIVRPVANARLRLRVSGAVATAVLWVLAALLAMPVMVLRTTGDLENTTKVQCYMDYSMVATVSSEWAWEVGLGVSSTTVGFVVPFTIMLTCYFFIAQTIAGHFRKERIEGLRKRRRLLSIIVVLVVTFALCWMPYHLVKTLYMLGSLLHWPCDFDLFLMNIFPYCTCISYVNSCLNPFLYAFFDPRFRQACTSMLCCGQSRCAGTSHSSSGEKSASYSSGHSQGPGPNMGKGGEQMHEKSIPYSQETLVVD
#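 system = engineered CHO-K1 APJ arrestin reporter cells | input = 1000 cells per well | timing = overnight seeding, 90 min compound at 25 °C, 1 h detection | measured by = enzyme-fragment complementation luminescence | read-out = beta-arrestin recruitment to APJ as agonist activity, luminescent signal | control set = negative DMSO alone, positive Apelin-13 at 10 nM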
# APJ antagonist: antagonists of human apelin receptor APJ, primary screen, CHO-K1 cells, beta-arrestin complementation, luminescence | P35414 | inhibition, % at 20 µM | 0.32% of 330,000 active | AID 2521, 2010;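 active = inhibition above about 40% at 20 µM, limit read from the data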;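 also: cells challenged with 10 nM apelin-13 agonist together with compound; plate controls were apelin-13 plus DMSO wells for no effect and DMSO wells lacking apelin-13 for full effect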
# B2AR ag: beta2AR agonists driving receptor internalization, primary screen, cell-based, FAP fluorogen, flow cytometry; Am2.2-beta2AR cells; response, % (no concentration beside the values); 0.43% of 340,000 active;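 active = response above a set limit, near 3 SD of response in nonfluorescent compounds, cut at about 42% in these data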
# PfG6PD inh: PfG6PD enzyme inhibitors, primary screen, biochemical, fluorescence intensity, uHTS; 0.78% of 350,000 active; inhibition, % at 20 µM; glucose-6-phosphate dehydrogenase-6-phosphogluconolactonase (Plasmodium falciparum 3D7); PfGluPho enzyme, NADPH resazurin-diaphorase fluorescence;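 active = inhibition reaching at least a set limit at 20 µM in the primary screen, cut at about 59% in these data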;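 also: 0% = DMSO wells with substrate and 100% = DMSO wells lacking glucose-6-phosphate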
# Starred values were filed as active, the others as inactive; / = no result shown. Sampled rows, rich in hits. Any-hit rate of the full collection: about 1.7%.
SMILES,CXCR6 block,CCR6 antag,APJ ag,APJ antagonist,B2AR ag,PfG6PD inh
Cc1ccccc1C(=O)NC(=S)Nc1ccc(S(=O)(=O)N2CCN(C)CC2)cc1,19,61*,-4,5,5,-17
CN(C(=O)c1cccc(NC(=O)Cc2cccc(NC(=O)C3CCN(C(=O)C4CC4)CC3)c2)c1)C1CC1,1,3,/,/,1,-10
CC(C)(Oc1ccc(F)cc1)C(=O)OCC(=O)c1ccc(S(C)(=O)=O)cc1,37,52*,-12,3,-2,-3
Cc1ccc(S(=O)(=O)NC(=O)Nc2ccc(C)cn2)cc1,0,6,2,-14,0,1
CCN1C(=O)/C(=C2/C=CC=CN2C)SC1=S,12,5,-4,-1,-6,-4
CCOc1ccc(NC(=O)CNC(=O)c2nn(-c3ccc(OC)cc3)c(=O)c3ccccc23)cc1,1,2,2,0,1,-26
O=C1Nc2cc(C(=O)NCCN3CCCCCC3)ccc2S/C1=C\c1ccccc1,-3,7,8,14,8,89*
CC(NC(C(=O)c1ccccc1)c1ccccc1)c1ccccc1 (stereo unspecified),37*,78*,/,/,5,-6
O=c1[nH]c(NNC(=S)NC2CCCCC2)nc2c1C1(CCCC1)Cc1ccccc1-2,-6,1,-7,-17,68*,0
CCCCc1c(O)nc(SCC(=O)c2ccccc2)n(-c2ccccc2OC)c1=O,5,12,2,2,-10,-34
NC(N)=N/N=C/c1ccccc1OC(F)F,4,0,-3,-9,-6,3
Cc1ccc(S(=O)(=O)N/N=C/c2cccc([N+](=O)[O-])c2)cc1,9,37,-9,51*,2,-1
COc1cccc(C(=O)NCCS(=O)(=O)N2CCCC(C)C2)c1 (stereo unspecified),-5,/,/,/,/,4
C/C(=C1/C(=O)N(c2ccc([N+](=O)[O-])cc2)N=C1c1ccccc1)N(C)C,/,/,-7,49*,/,/
O=C(O)c1c(NC(=O)c2cccc3ccccc23)sc2c1CCC2,-1,-14,-5,9,6,10
Cc1ccc(-n2ncc3c(N4CCCC4)ncnc32)c(C)c1,0,-1,-2,4,-6,-18
COc1ccc(-c2c3c(nc4sc5c(=O)[nH]c(C)nc5c24)CCC3)cc1,5,-4,-2,6,2,5
C=CCn1c(CNC(=O)c2cccs2)nnc1SCC(=O)c1ccc(Br)cc1,-5,-7,0,-3,-1,8
Cc1snc(SCC(=O)c2ccc([N+](=O)[O-])cc2)c1C#N,-18,6,2,-58,-13,62*
O=C(Nc1nnc(-c2ccco2)o1)c1ccc(Cl)s1,11,-4,-1,-16,-11,-6
CSC1=NSC2=NC(=O)/C(=C\c3ccc(OC(=O)c4ccco4)cc3)C(=N)N12,0,23,-5,0,43*,-32
CC1(C)C(/C=C/C=C/C=C/C=C2\N(CCCCS(=O)(=O)O)c3ccc4ccccc4c3C2(C)C)=[N+](CCCCS(=O)(=O)[O-])c2ccc3ccccc3c21,18,46,1,6,58*,57
CCOC(=O)c1c(N)sc(-c2ccccc2)c1C,12,59*,-5,2,-8,46
CCOC(=O)/C(=C\c1ccc(OC(F)F)cc1)C1=Nn2c(nnc2-c2ccc(Cl)cc2)SC1,18,22,/,/,80*,25
O=C(ONc1ccc(N=NC(=O)c2ccccc2O)cc1)c1ccccc1,34,56*,-7,34,8,-24
SMILES,CXCR6 block,CCR6 antag,APJ ag,APJ antagonist,B2AR ag,PfG6PD inh
Oc1c(Cl)cc(Cl)cc1/C=N/Nc1ncc(Br)cn1,62*,74*,-3,7,0,-16
CC(=O)OC[C@]12CC[C@H]3[C@@](C)(CC[C@H]4C(C)(C)CCC[C@]34C)[C@@H]1C[C@H](C1=CC(=O)O[C@@H]1OC(C)=O)O2,/,/,11*,0,/,/
Oc1ccc(/C=N/Nc2ccnc3cc(Cl)ccc23)c(O)c1O,2,39,7,-54,106*,53
C#CCOCCOCCOCCNc1nc(N2CCN(C(=O)CCCCCCCCCCNC(=O)[C@H]([C@@H](C)CC)n3cc(CCCCN=C(N)N)nn3)CC2)nc(N2CCN(C(=O)CCCCCCCCCCNC(=O)[C@H](CO)n3cc(CCCCCN)nn3)CC2)n1,61*,-27,3,14,52*,64*
Cc1cc(N(CCO)CCO)ccc1N=Nc1cc(F)ccc1F,30,44,-9,61*,-2,9
CCOC(=O)c1ccc(N2C(=O)C=CC2=O)cc1,101*,113*,0,14,12,66*
CC1(C)CC(=O)C2=C(C1)Nc1ccccc1NC2,-8,5,0,-7,6,-4
Cc1cc(C)cc(N=Cc2ccc([N+](=O)[O-])s2)c1,-9,12,2,-31,9,62*
CC[C@]12c3[nH]c4cc(CCC(=O)N(C)C)ccc4c3CCN1C(=O)[C@@H](CC(=O)NCCCOC)C[C@@H]2C(=O)N1CCN(C(=O)c2ccco2)CC1,4,6,/,/,-4,-11
O=C(/C=C/c1ccccn1)c1cc(Br)ccc1O,5,59*,0,-5,3,23
Nn1c(SCc2nc3ccccc3[nH]2)nnc1-c1ccccc1,0,-9,-5,-7,-5,-8
O=C(C[n+]1ccc(CCSc2ccc(F)cc2)cc1)c1ccccc1,0,5,-4,12,7,70*
O=[N+]([O-])c1ccc(O)c(/C=N\N=C2c3ccccc3-c3ccccc32)c1,23,56*,-1,26,28,-12
CN1/C(=C\C=C2/C(=O)Oc3ccccc3C2=O)C(C)(C)c2ccccc21,/,26,/,/,/,3
O=C(N/N=C/c1cccc([N+](=O)[O-])c1)c1cc[n+](CCO)cc1,0,16,2,-28,46*,-7
O=C1/C(=C\c2ccc(-c3ccccc3[N+](=O)[O-])o2)C(c2ccccc2)=NN1c1ccccc1,-1,15,-3,3,2,16
COC(=O)[C@H](NCc1ccc(OC)c(B(O)O)c1)C(C)C,-4,8,/,/,-9,-5
COC(=O)c1cc(=O)nc2sc(-c3ccc(F)cc3)nn12,6,-3,-3,-11,9,59*
CCn1c(N)nc2c1c(=O)n(C)c(=O)n2C,-2,-1,-3,-40,9,-13
CC1(C)CC2CC(C)(CN2C(=O)c2cc(-c3ccccc3)on2)C1 (stereo unspecified),0,22,-2,17,-8,16
CCOc1ccc2c(c1)C(=NNC(=O)c1ccncc1)c1cc(OCC)ccc1-2,34,40,-12,57*,12,39
COc1cccc2sc(Nc3nnc(-c4ccc(F)cc4)o3)nc12,-7,-5,-3,1,9,29
COc1cc(OC)cc(C(=O)NC2CCCN(Cc3ccc(Cl)cc3)C2)c1 (stereo unspecified),5,14,-2,-3,2,9
CNC(=O)C[C@H]1C(=O)N(CCc2ccccc2)C[C@@H]1CSC,8,/,/,/,/,16
